Bioassay records (PubChem)
Rows were chosen to be rich in hits. Some 2.5% of all compounds tested hit in one or more screens of this group.
SENP1 FRET inh: human SENP1 catalytic domain inhibitors, primary screen, biochemical, FRET, uHTS; recombinant SENP1 catalytic domain, CyPet-SUMO1-YPet FRET cleavage; actives 0.21% (n = 360,000); AID 624204, 2012; inhibition, % at 10 µM; Sentrin-specific protease 1 (Homo sapiens), Q9P0U3;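 active = inhibition at least 30% at 10 µM, raw YFP signal under a set limit, fluorescence ratio 0.5 to 1.5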;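 note: 0% = enzyme with DMSO and 100% = no enzyme wells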
Target sequence (Q9P0U3 419-644 limits assumed): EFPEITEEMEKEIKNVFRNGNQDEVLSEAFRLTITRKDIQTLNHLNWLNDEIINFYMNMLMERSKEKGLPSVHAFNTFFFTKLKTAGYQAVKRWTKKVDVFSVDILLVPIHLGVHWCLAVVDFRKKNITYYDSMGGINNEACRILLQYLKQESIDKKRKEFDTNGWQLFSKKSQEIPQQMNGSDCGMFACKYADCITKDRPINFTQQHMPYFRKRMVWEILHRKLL
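Assay system – human recombinant His6-tagged SENP1 catalytic domain enzyme · Input – SENP1 enzyme, 20 pM final · Buffer or medium – Tris pH 8 buffer plus EDTA, NaCl, BME, BSA, NP40, catalase · Schedule – 50 min reaction at room temperature · Technique – FRET read of cyan and yellow fluorescence · Control set – no-enzyme wells low, DMSO-plus-enzyme wells high control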
SENP8 block-1: human SENP8 protease inhibitors, primary screen, biochemical, fluorescence, Nedd8 protein substrate, uHTS | Sentrin-specific protease 8 (Homo sapiens), Q96LD8 | inhibition, % at 20 µM | actives 0.64% (n = 360,000) | recombinant SENP8 | AID 602440, 2012; in the data active = inhibition mostly above about 40%, no sharp cut-off; inactive = mostly below about 27%
SENP6 inh: SENP6 protease inhibitors, primary screen, biochemical, luminescence, uHTS | Sentrin-specific protease 6 (Homo sapiens), Q9GZR1 | inhibition, % at 10 µM | Recombinant SENP6 catalytic domain, aminoluciferin luminescence | actives 1.8% (n = 330,000);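 active = inhibition above about 50% at the single tested dose, limit read from the data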;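 note: plate controls were DMSO wells with enzyme for no effect and DMSO wells lacking enzyme for full effect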
SENP7 block: SENP7 protease inhibitors, primary screen, biochemical, luminescence, uHTS; AID 434973, 2010; actives 1.5% (n = 330,000); recombinant SENP7, Z-RLRGG-aminoluciferin luminescence, 40 min; inhibition, % at 5 µM;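 active = inhibition above about 50% at the single test dose, limit read from the data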;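 note: plate controls were DMSO with enzyme for no effect and no enzyme buffer wells for full effect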
Target sequence (Q9BQF6 706-1050 limits assumed): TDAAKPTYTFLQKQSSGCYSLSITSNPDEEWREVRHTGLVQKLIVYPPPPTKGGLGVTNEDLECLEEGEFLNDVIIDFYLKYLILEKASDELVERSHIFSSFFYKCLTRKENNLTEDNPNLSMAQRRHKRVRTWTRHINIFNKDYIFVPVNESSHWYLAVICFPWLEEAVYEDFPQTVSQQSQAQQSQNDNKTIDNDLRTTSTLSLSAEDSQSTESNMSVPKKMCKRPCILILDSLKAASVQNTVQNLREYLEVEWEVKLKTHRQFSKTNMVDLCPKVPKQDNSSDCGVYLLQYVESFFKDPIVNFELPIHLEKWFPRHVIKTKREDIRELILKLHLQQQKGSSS
SENP8 block-2: SENP8 protease inhibitors, primary screen, biochemical, luminescence; actives 1.2% (n = 330,000); inhibition, % at 10 µM; purified SENP8, Z-RLRGG-aminoluciferin cleavage; Sentrin-specific protease 8 (Homo sapiens), Q96LD8; AID 2540, 2010; in the data active = inhibition above about 50%
SENP8 confirm: SENP8 protease inhibitors, retest, confirmation, biochemical, luminescence, single concentration; actives 40% (n = 6,200); Recombinant SENP8, Z-RLRGG-aminoluciferin luminescence, 60 min; AID 488912, 2010; inhibition, % at 12.5 µM; shares compounds with SENP7 block;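 active = mean inhibition across replicates above about 50%, limit read from the data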
SENP6 confirm: SENP6 protease inhibitors, confirmation, biochemical, luminescence, single concentration | shares compounds with SENP7 block | recombinant SENP6, Z-RLRGG-aminoluciferin luminescence | inhibition, % at 12.5 µM | actives 58% (n = 6,200)
SENP7 confirm: SENP7 protease inhibitors, retest, confirmation, biochemical, luminescence, single concentration | recombinant SENP7, Z-RLRGG-aminoluciferin luminescence, 40 min | shares compounds with SENP7 block | inhibition, % at 12.5 µM | actives 69% (n = 6,200)
Casp3 select: caspase-3 protease inhibitors, confirmation, selectivity assay for SENP inhibitor project, biochemical, single concentration; shares compounds with SENP7 block; purified caspase-3, Z-DEVD-aminoluciferin luminescence, 60 min; inhibition, % at 12.5 µM; actives 60% (n = 6,200);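 active = mean inhibition above about 50%, limit read from the data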;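 note: plate controls were enzyme with DMSO for no effect and wells without caspase-3 for full effect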
Luc interf: counter-screen for SENP inhibitors: luminescence interference. Pre-incubated SENP8/Z-RLRGG-aminoluciferin, luciferase luminescence interference. shares compounds with SENP7 block. inhibition, % at 12.5 µM. actives 39% (n = 6,200). AID 488919;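 active = mean inhibition above about 50% when retested at one dose, limit read from the data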;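 note: plate controls were DMSO wells with completed reaction for no effect and substrate without enzyme for full effect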
* hit, by the source's call.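 Rule for the calls, unless noted: active = mean inhibition above about 50% in the one-dose retest (limit read from the data); inactive = the rest.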

Screening N#Cc1ccccc1OCC(=O)N1CCN(S(=O)(=O)c2ccc(Cl)cc2)CC1 returned SENP1 FRET inh 1, SENP8 block-1 11, SENP6 inh 2, SENP7 block 5 and SENP8 block-2 -1.
`Cc1nn(-c2ccc(C(=O)O)cc2)c(N)c1-c1ccccc1` gave SENP1 FRET inh 0, SENP8 block-1 17, SENP6 inh 12, SENP7 block 0 and SENP8 block-2 -9.
`CCc1nnc(NC(=O)CC(=O)Nc2ccccc2C(=O)O)s1` gave SENP1 FRET inh 1, SENP8 block-1 -34, SENP6 inh 78*, SENP7 block 55*, SENP8 block-2 30, SENP8 confirm 68*, SENP6 confirm 63*, SENP7 confirm 89*, Casp3 select 88* and Luc interf 71*.
Screening Cc1c(NC(=O)c2cc(C(C)C)on2)c(=O)n(-c2ccccc2)n1C returned SENP1 FRET inh 1, SENP8 block-1 7, SENP6 inh -10, SENP7 block 4 and SENP8 block-2 -3.
COc1ccc(/C=C2/SC(=S)N(n3c(C)ccc3C)C2=O)cc1 was read as SENP1 FRET inh -4, SENP8 block-1 31, SENP6 inh 1, SENP7 block -8 and SENP8 block-2 4.
Screening Cc1ccccc1C(=O)Nc1ccc(Cl)cn1 returned SENP1 FRET inh -1, SENP8 block-1 21, SENP6 inh 56*, SENP7 block 51*, SENP8 block-2 19, SENP8 confirm 39, SENP6 confirm 44, SENP7 confirm 73*, Casp3 select 74* and Luc interf 37.
For CCc1cccc(CC)c1NC(=O)C1CCN(C(=O)c2ccco2)CC1 the results were SENP1 FRET inh 0, SENP8 block-1 17, SENP6 inh 33, SENP7 block -1 and SENP8 block-2 3.
CCN(CC(=O)Nc1ccc2c(c1)OCCO2)C(=O)COc1ccc(C(C)=O)cc1 was read as SENP1 FRET inh 2 and SENP8 block-1 14.
Cc1cc2ccccc2c(=O)[nH]1 was read as SENP1 FRET inh 2, SENP8 block-1 -62, SENP6 inh -2, SENP7 block -1 and SENP8 block-2 1.
For CC(=O)Nc1nc2c(F)cccc2s1 the results were SENP1 FRET inh 1, SENP8 block-1 -2, SENP6 inh -4, SENP7 block 0 and SENP8 block-2 3.
O=c1cc(-c2ccccc2)oc2ccc(O)cc12 was read as SENP1 FRET inh 2, SENP8 block-1 -30, SENP6 inh 66*, SENP7 block 56*, SENP8 block-2 37, SENP8 confirm 54*, SENP6 confirm 51*, SENP7 confirm 82*, Casp3 select 66* and Luc interf 71*.
For CC(=O)/C(N=Nc1ccc2c(c1)OCCO2)=C(\C)O the results were SENP1 FRET inh 15, SENP8 block-1 18, SENP6 inh 79*, SENP7 block 82*, SENP8 block-2 75*, SENP8 confirm 81*, SENP6 confirm 80*, SENP7 confirm 96*, Casp3 select 92* and Luc interf 60*.
Screening c1ccc2sc(NN=C3CCCCCC3)nc2c1 returned SENP1 FRET inh -2, SENP8 block-1 -16, SENP6 inh 91*, SENP7 block 83*, SENP8 block-2 81*, SENP8 confirm 89*, SENP6 confirm 94*, SENP7 confirm 101*, Casp3 select 87* and Luc interf 54*.
For CC1CCN(c2ccc(/C=C(\C#N)c3nn(-c4ccccc4)c(N)c3C#N)cc2[N+](=O)[O-])CC1 the results were SENP1 FRET inh 2, SENP8 block-1 31, SENP6 inh 8, SENP7 block -2 and SENP8 block-2 -5.
For CCc1ccc(-c2cc(C(F)(F)F)n3nc(C(=O)Nc4cnn(Cc5ccc(C)cc5)c4)cc3n2)s1 the results were SENP1 FRET inh -23, SENP8 block-1 -314, SENP6 inh -5, SENP7 block 0 and SENP8 block-2 -8.
`COc1ccc2cc(-c3ccccc3)ncc2c1` gave SENP1 FRET inh -3, SENP8 block-1 -194, SENP6 inh 95*, SENP7 block 98*, SENP8 block-2 92*, SENP8 confirm 79*, SENP6 confirm 95*, SENP7 confirm 96*, Casp3 select 86* and Luc interf 33.
Screening O=C(O)c1cccc(Nc2ncnc3sccc23)c1 returned SENP1 FRET inh -30, SENP8 block-1 -19, SENP6 inh 91*, SENP7 block 86*, SENP8 block-2 80*, SENP8 confirm 92*, SENP6 confirm 91*, SENP7 confirm 100*, Casp3 select 64* and Luc interf 88*.
For CCCOc1cccc(C(=O)NC(=S)Nc2ccccc2)c1 the results were SENP1 FRET inh 2, SENP8 block-1 1, SENP6 inh 35, SENP7 block 17 and SENP8 block-2 11.
`O=C(Oc1ccc(C(=S)N2CCCCC2)cc1)c1ccccc1F` gave SENP1 FRET inh 2, SENP8 block-1 28, SENP6 inh -8, SENP7 block -10 and SENP8 block-2 -15.
`Cc1nc2sc(-c3ccccc3)cc2c(=O)n1-n1cccc1` gave SENP1 FRET inh 0, SENP8 block-1 -12, SENP6 inh 62*, SENP7 block 43, SENP8 block-2 34, SENP8 confirm 7, SENP6 confirm 17, SENP7 confirm 43, Casp3 select 32 and Luc interf 2.
